Test results reported in the M2OR odorant receptor database.
Numbering of substitutions follows the chain as printed.

Columns and labels:
Conditions in all cases: stereoisomer not certain
[1] = target: T1, OR1L3 (Homo sapiens) (UniProt Q8NH93)
T1 sequence (whole entry): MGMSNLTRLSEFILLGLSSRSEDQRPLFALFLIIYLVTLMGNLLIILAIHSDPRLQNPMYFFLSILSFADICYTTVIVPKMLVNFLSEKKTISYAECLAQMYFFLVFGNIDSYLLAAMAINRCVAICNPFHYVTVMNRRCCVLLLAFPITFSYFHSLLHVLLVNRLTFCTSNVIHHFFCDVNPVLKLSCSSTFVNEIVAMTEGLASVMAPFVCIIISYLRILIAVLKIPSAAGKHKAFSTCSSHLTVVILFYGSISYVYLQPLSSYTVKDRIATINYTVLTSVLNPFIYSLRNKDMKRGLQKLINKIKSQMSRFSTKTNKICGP
Procedure, shortened: (§1)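 Assay methods differ from source to source, frequently being transient luciferase assays in mammalian cell lines. For each receptor–molecule pair, the label responsive (active) applies when the original authors judged the measured signal statistically different from baseline, and non-responsive (inactive) applies otherwise.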

[2] = target: T2, OR1L4 (Homo sapiens) (UniProt Q8NGR5)
T2 sequence (whole entry): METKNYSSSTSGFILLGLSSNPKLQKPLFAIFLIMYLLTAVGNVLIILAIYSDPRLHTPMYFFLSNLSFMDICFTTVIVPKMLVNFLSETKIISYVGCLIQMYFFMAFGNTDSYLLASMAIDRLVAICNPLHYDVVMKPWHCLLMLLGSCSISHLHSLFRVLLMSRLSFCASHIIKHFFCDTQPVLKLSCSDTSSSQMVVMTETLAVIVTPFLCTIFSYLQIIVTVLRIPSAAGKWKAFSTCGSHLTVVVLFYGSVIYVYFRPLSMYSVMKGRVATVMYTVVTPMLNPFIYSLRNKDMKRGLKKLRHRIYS
Procedure, shortened: as §1

[3] = target: T3, OR1L6 (Homo sapiens) (UniProt Q8NGR2)
T3 sequence (whole entry): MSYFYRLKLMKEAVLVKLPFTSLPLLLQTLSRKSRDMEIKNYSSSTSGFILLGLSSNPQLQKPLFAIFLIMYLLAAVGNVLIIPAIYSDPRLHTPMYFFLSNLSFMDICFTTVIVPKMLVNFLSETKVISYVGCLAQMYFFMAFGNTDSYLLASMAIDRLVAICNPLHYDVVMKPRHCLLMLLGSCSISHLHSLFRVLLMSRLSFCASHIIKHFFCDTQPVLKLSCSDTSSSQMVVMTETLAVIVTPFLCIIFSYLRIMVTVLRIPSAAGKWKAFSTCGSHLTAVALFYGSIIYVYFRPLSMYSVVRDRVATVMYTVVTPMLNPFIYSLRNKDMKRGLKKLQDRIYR
Procedure, shortened: as §1

[4] = target: T4, OR1L8 (Homo sapiens) (UniProt Q8NGR8)
T4 sequence (whole entry): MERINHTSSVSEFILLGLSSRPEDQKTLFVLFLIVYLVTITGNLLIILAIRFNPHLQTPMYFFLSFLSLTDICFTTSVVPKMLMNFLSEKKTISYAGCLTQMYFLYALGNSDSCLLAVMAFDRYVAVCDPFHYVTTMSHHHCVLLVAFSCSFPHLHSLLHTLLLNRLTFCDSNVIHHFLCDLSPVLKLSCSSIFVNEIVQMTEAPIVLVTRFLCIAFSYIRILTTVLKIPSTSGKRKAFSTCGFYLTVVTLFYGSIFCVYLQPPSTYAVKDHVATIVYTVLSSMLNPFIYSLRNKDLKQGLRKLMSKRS
Procedure, shortened: as §1

[5] = target: T5, OR1M1 (Homo sapiens) (UniProt Q8NGA1)
T5 sequence (whole entry): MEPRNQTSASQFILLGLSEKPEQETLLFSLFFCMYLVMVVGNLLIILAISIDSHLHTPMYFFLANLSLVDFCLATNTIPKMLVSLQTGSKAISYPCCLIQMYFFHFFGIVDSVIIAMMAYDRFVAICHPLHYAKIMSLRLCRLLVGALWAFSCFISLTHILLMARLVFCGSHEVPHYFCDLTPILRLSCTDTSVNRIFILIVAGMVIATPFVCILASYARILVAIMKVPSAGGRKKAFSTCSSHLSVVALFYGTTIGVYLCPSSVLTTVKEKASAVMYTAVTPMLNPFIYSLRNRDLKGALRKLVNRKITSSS
Procedure, shortened: as §1

[6] = target: T6, OR1N1 (Homo sapiens) (UniProt Q8NGS0)
T6 sequence (whole entry): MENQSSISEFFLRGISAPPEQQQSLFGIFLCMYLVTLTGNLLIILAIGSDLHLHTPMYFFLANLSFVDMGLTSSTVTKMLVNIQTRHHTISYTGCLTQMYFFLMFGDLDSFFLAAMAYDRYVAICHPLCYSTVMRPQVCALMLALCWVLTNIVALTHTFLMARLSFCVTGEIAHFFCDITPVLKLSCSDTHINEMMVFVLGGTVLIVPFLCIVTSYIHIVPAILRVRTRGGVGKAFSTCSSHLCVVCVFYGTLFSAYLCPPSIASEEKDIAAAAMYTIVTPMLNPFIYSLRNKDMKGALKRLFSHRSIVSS
Procedure, shortened: as §1

[7] = system: T7, OR1N2
T7 sequence (whole entry): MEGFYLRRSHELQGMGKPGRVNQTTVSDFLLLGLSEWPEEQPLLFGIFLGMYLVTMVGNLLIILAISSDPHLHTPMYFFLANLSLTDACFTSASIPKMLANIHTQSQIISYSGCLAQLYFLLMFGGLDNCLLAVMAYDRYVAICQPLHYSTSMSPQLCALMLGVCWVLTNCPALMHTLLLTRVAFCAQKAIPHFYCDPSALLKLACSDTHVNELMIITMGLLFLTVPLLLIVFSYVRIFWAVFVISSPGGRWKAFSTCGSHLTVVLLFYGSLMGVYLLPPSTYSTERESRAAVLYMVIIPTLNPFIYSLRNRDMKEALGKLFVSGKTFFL
Procedure, shortened: as §1

[8] = target: OR1P1 (Homo sapiens) (UniProt Q8NH06)
Chain of OR1P1 (Homo sapiens) (Q8NH06 whole entry K185A): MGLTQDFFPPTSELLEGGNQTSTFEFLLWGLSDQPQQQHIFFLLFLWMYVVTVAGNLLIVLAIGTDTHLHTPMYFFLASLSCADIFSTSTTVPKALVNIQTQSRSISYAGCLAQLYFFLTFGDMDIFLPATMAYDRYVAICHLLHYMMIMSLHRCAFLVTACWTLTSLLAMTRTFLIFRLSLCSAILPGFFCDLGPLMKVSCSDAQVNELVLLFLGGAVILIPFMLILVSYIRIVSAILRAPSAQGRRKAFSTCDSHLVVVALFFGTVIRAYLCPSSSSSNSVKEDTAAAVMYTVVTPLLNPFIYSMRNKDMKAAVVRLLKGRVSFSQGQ
Procedure, shortened: as §1

[9] = target: T8, OR1Q1 (Homo sapiens) (UniProt Q15612)
T8 sequence (whole entry): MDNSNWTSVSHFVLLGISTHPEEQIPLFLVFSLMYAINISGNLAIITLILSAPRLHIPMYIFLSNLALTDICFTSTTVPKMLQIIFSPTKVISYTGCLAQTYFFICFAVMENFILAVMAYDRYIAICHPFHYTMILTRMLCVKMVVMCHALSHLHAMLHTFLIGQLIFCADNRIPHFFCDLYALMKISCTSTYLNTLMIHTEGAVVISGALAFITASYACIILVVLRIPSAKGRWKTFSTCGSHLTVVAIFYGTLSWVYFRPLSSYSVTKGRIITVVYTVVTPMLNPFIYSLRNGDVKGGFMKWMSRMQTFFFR
Procedure, shortened: as §1

[10] = target: T9, OR1S1 (Homo sapiens) (UniProt Q8NH92)
T9 sequence (whole entry): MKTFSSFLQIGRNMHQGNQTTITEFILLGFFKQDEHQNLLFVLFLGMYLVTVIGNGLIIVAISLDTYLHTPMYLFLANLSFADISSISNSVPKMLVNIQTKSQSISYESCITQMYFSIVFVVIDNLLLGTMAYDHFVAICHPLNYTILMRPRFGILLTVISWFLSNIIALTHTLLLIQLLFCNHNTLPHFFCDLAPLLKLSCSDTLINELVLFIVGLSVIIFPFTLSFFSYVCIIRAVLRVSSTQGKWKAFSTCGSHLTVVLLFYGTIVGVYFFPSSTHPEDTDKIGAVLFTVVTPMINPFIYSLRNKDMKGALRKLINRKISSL
Procedure, shortened: as §1

[11] = target: T10, OR1S2 (Homo sapiens) (UniProt Q8NGQ3)
T10 sequence (whole entry): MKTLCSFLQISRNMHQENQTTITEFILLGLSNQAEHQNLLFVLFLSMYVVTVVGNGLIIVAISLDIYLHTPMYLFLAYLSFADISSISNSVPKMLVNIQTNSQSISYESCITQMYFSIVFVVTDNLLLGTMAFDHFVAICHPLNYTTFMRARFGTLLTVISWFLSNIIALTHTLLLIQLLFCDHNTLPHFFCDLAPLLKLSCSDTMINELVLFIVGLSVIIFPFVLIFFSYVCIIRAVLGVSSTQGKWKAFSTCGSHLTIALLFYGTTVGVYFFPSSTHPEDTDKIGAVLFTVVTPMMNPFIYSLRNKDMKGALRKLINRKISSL
Procedure, shortened: as §1

[12] = target: T11, OR2A1 (Homo sapiens) (UniProt Q8NGT9)
T11 sequence (whole entry): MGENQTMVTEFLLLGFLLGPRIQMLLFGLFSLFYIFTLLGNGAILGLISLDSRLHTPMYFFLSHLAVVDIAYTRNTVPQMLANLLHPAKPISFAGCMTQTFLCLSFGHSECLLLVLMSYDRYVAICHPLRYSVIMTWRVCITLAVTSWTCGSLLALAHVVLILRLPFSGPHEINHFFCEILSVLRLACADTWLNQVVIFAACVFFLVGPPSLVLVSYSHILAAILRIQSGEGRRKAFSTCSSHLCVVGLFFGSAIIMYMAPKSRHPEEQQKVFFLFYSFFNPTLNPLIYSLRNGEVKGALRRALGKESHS
Procedure, shortened: as §1

[13] = system: T12, OR1L4
T12 sequence (whole entry): T2 sequence (whole entry) with G234R
Procedure, shortened: as §1

[14] = system: T13, OR1L6
T13 sequence (whole entry): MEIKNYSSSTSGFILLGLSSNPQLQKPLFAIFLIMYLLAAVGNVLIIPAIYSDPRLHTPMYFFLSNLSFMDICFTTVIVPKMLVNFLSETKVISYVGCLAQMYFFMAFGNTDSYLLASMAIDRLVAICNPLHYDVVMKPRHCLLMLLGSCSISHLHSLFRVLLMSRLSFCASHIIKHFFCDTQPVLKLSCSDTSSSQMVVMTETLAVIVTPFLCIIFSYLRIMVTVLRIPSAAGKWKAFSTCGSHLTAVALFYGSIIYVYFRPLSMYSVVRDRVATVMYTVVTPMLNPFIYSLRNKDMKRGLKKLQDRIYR
Procedure, shortened: as §1

[15] = system: T14, OR1L8 T27P R211P
T14 sequence (whole entry): T4 sequence (whole entry) with T27P, R211P
Procedure, shortened: as §1

[16] = system: T15, OR1N2 W37R
T15 sequence (whole entry): T7 sequence (whole entry) with W37R
Procedure, shortened: as §1

[17] = system: T16, OR1Q1
T16 sequence (whole entry): T8 sequence (whole entry) with Q24R, I163M
Procedure, shortened: as §1

[18] = system: T17, OR1S2 E17G
T17 sequence (whole entry): T10 sequence (whole entry) with E17G
Procedure, shortened: as §1

[19] = system: T18, OR1S2 V225T G240R
T18 sequence (whole entry): T10 sequence (whole entry) with V225T, G240R
Procedure, shortened: as §1

[20] = system: T19, OR2A1 S168C
T19 sequence (whole entry): T11 sequence (whole entry) with S168C
Procedure, shortened: as §1

Measured: odorant receptor agonist call

CC1CCCCCCCCCCCCC(=O)C1 (stereo not drawn)
not listed: [13] | [14] | [15] | [16] | [17] | [18] | [19] | [20]
inactive: all other assays above

CCCCC(S)C(C)CO (stereo not drawn)
inactive: [1] | [2] | [3] | [4] | [5] | [6] | [7] | [9] | [10] | [11] | [12]

CCC1OC(=O)C(O)=C1C (stereo not drawn)
not listed: [3] | [8]
inactive: all other assays above

CCCCCCCCCCCCCCCC(=O)OCC
inactive: [12]

CCCCCC(=O)C(C)C(C)=O (stereo not drawn)
inactive: [1] | [2] | [3] | [4] | [5] | [6] | [7] | [9] | [10] | [11] | [12]

CC(O)C(=O)[O-].[H+] (stereo not drawn)
inactive: [12]

CCCCCCCCCCCCCC(=O)OCC
inactive: [12]

CC1=NC(C)C(C)S1 (stereo not drawn)
not listed: [3] | [8]
inactive: all other assays above
